Results on 2 compounds are retold here after article PMC6690926 (International Journal of Nanomedicine, 2019).

*1 amine or outer side, *2 acyl side, *3 side chain or, on linkers, in order; H or OH if unused. Where a SMILES comes first, the peptide text is derived from it. Bridges are numbered along the chain shown (N, C = ends). Roman numbers before positions name the chains, in order. [ ]: non-standard residue; d: D form. Actinocin(9to1) = Cc1c2oc3c(C)ccc(C(=O)[*:1])c3nc-2c(C(=O)[*:2])c(N)c1=O; NMeV = CN[C@H](C(=O)O)C(C)C; Sar = CNCC(=O)O

What is called viability is a read-out of living cells in per cent, often relative to untreated cells. Usually Papp stands for a coefficient for how fast a substance crosses the barrier. Higher therefore signals ready permeation. One may read the bioavailability as the share of a dose that reaches the circulation, judged against a reference dose that is usually intravenous. The low end stands for little systemic uptake, the high end for much systemic uptake. By AUC(0-inf) is commonly meant the area under the concentration-time curve extrapolated to infinity. The AUC(0-t) is exposure summed from dosing to a finite time, without extrapolation to infinity. Low values mean low exposure, high ones high exposure. As a reminder, the Cmax is the peak of the concentration-time curve. As a reminder, the Tmax is the time from dosing to the highest level. As a reminder, the half-life is the time needed for the level to fall by half in the phase considered. A lower half-life goes with fast loss.

The nature of data set [1]: In vitro cytotoxicity of Act D. The data set is classed as cell-based. The conditions noted are these: human, Caco-2 cells. The procedure, abridged:
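Caco-2 cells were seeded at 1×10^4 cells/well in DMEM with 10% FBS and cultured for 24 h. They were then exposed for 5 h to the test compound at 1, 2, 3.2 and 6 µM in HBSS. WST-8 was added for 1 h and absorbance read at 450 nm. Viability is expressed as a percentage of untreated cells; mean ± SD, n=6.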

Data set [2] can be described thus: Parallel artificial membrane permeability assay. Format: in vitro ADME. The conditions noted are these: PAMPA, pH 6.8. The procedure, abridged: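 PAMPA: donor wells held test formulation diluted in PBS pH 6.8 to 200 µg/mL drug equivalent; receiver wells held PBS pH 6.8. Plates were incubated 5 h at room temperature. Donor and receiver concentrations were measured by HPLC at 254 nm (C18; water pH 3.5/acetonitrile 80:20, 1 mL/min). Effective permeability was calculated with filter area 0.288 cm2, donor volume 0.2 mL and receiver volume 0.3 mL, using equilibrium concentration.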

Data set [3] is described as follows: In vitro permeability across a Caco-2 cell monolayer. The data set is classed as in vitro ADME. The conditions noted are these: human. A general note: Caco-2 monolayers are a common model of the intestinal barrier.
Data set [4] can be described thus: In vivo pharmacokinetic study in rats. The conditions noted are these: Sprague-Dawley, rat, plasma, 25 mg/kg. The procedure, abridged: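 Male Sprague-Dawley rats (6–7 weeks, 200–250 g) received the test formulation orally in water at 25 mg/kg drug equivalent. The IV reference was 5 mg/kg aqueous drug by tail vein. Retro-orbital blood was taken into heparin plus 3.8% sodium citrate, spun at 2,500×g for 15 min at 4 °C, and plasma stored at −70 °C. Plasma was assayed by LC/MS (C18, ESI positive, m/z 428; DAMPA internal standard). Non-compartmental analysis; n=4, mean ± SD.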

For the compound `Cc1c2oc3c(C)ccc(C(=O)N[C@@H]4C(=O)N[C@H](C(C)C)C(=O)N5CCC[C@H]5C(=O)N(C)CC(=O)N(C)[C@@H](C(C)C)C(=O)O[C@@H]4C)c3nc-2c(C(=O)N[C@@H]2C(=O)N[C@H](C(C)C)C(=O)N3CCC[C@H]3C(=O)N(C)CC(=O)N(C)[C@@H](C(C)C)C(=O)O[C@@H]2C)c(N)c1=O` [Act D, actinomycin D] (I: T[dV]P[Sar][NMeV] / II: T[dV]P[Sar][NMeV]; ester I:1-I:C, II:1-II:C; linker I:N-II:N via Actinocin(9to1)), the viability at 5 h, 3.2 µM in data set [1] was 105 ± 6.81%.
In data set [2], `Nc1nc2[nH]cc(CCc3ccc(C(=O)N[C@@H](CCC(=O)O)C(=O)O)cc3)c2c(=O)[nH]1` [PMX, N-[4-[2-(2-amino-3,4-dihydro-4-oxo-7H-pyrrolo[2,3-d]pyrimidin-5-yl)-ethyl]-benzoyl]-L-glutamic acid] showed a Papp at 5 h, 200 µg/mL of 0.29 ± 0.08 ×10⁻⁶ cm/s. This compound yielded a Papp at 5 h, 100 µg/mL in data set [3] of 1.78 ± 0.118 ×10⁻⁶ cm/s. The same compound showed a bioavailability in data set [4] (oral) of 5.02 ± 0.57%. Moreover, in data set [4] (po), the AUC(0-inf) stood at 2770 ± 210 ng·h/mL, the AUC(0-t) worked out at 2350 ± 270 ng·h/mL, the Cmax turned out to be 1280 ± 170 ng/mL and the Tmax is 0.63 ± 0.25 h. The compound also gave a half-life in data set [4] (po) of 2.5 ± 0.45 h.
